The text below walks through data of ChEMBL document CHEMBL4834414 (J Med Chem, 2021).

Calls of active or inactive are those of the source. The calls are words filed in the database; no cut-off is given here.

Experiment [1] has as its target T1, Microtubule-associated protein 1 light chain 3 alpha (Homo sapiens, UniProt Q9H492). Description: Binding affinity to human LC3A expressed in Escherichia coli BL21-(DE3) by single site binding model based isothermal titration calorimetry. A digest of the protocol:
(§1)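 Human Atg8-family proteins (LC3A, LC3C, GABARAP, GABARAPL1, GABARAPL2) expressed with a modified Ub tag, equilibrated in 50 mM Na2HPO4, 100 mM NaCl, 5% DMSO, pH 7.0; ligand prepared in the same buffer. ITC at 25 °C: 0.4 mM ligand titrated into 0.020 mM protein in 21 injections. Kd from a nonlinear least-squares fit to a single-site binding model.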
On the technique in general: Isothermal titration calorimetry measures the heat released or taken up as one component is titrated into another.

The target in experiment [2] is Gamma-aminobutyric acid receptor-associated protein-like 1 (Homo sapiens) (UniProt Q9H0R8). Put plainly: Binding affinity to human GABARAPL1 expressed in Escherichia coli T7 by single site binding model based isothermal titration calorimetry. The gist of the method:
as §1

Experiment [3] has as its target Gamma-aminobutyric acid receptor-associated protein-like 2 (Homo sapiens) (UniProt P60520). Description: Binding affinity to human GABARAPL2 expressed in Escherichia coli T7 by single site binding model based isothermal titration calorimetry. A digest of the protocol: as §1
Experiment [4] addresses Microtubule-associated protein 1 light chain 3 gamma (Homo sapiens) (UniProt Q9BXW4). Description: Binding affinity to human LC3C expressed in Escherichia coli BL21-(DE3) by single site binding model based isothermal titration calorimetry. A digest of the protocol: as §1
For experiment [5], the target named is Gamma-aminobutyric acid receptor-associated protein (Homo sapiens) (UniProt O95166). Put plainly: Binding affinity to human GABARAP expressed in Escherichia coli T7 by single site binding model based isothermal titration calorimetry. A digest of the protocol:
as §1

Experiment [6] has as its target T2, Microtubule-associated protein 1 light chain 3 beta (Homo sapiens, UniProt Q9GZQ8).
Experiment [7] deals with T2, Microtubule-associated protein 1 light chain 3 beta. Description: Binding affinity to human LC3B expressed in Escherichia coli BL21-(DE3) by isothermal titration calorimetry.
Experiment [8] has as its target T1, Microtubule-associated protein 1 light chain 3 alpha. Put plainly: Displacement of sGFP-p62-LIR peptide from human N-terminal SNAP-fused LC3A by time-resolved FRET assay. The gist of the method: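 HTRF displacement: 10 nM N-terminal SNAP-LC3A labeled with terbium cryptate (donor) and 1 μM p62-LIR-sGFP (acceptor), with compound at varying concentrations in 1% DMSO. Buffer 25 mM HEPES pH 7.5, 150 mM KF, 10% glycerol, 0.1% CHAPS, 5 mM DTT. Incubated 2 h at RT; excitation 340 nm, emission read at 520 and 620 nm. IC50 with SD; Ki calculated.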

The target in experiment [9] is T2, Microtubule-associated protein 1 light chain 3 beta. Put plainly: Displacement of sGFP-p62-LIR peptide from human N-terminal SNAP-fused LC3B by time-resolved FRET assay.
The target in experiment [10] is T1, Microtubule-associated protein 1 light chain 3 alpha. Description: Binding affinity to recombinant LC3A (unknown origin) assessed as shift of melting temperature by differential scanning fluorimetry. A digest of the protocol: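 LC3A at 30 μM in HTRF buffer with 0.1% CHAPS, 2.5× SYPRO orange, 300 μM inhibitor and 1% DMSO, with a no-protein background. Heated 25.0 to 79.8 °C at 1 °C/min; excitation 490 nm, emission 570 nm. Tm taken as the first-derivative maximum; ΔTm against DMSO control. Triplicates in three independent experiments.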

For experiment [11] the target is unchanged. Put plainly: Binding affinity to human LC3A expressed in Escherichia coli BL21-(DE3) by isothermal titration calorimetry. The gist of the method:
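His-tagged LC3A from E. coli BL21(DE3), TEV-cleaved and purified by IMAC, reverse IMAC and SEC into HTRF buffer (25 mM HEPES pH 7.5, 150 mM KF, 10% glycerol, 5 mM DTT), plus 0.1% CHAPS and 1% DMSO. ITC at 25 °C, stirring 75 rpm: 80 μM protein; inhibitor at 500 μM or 1 mM. Injection settings optimized per compound; dilution heats checked by blank titrations.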

Sequence of Gamma-aminobutyric acid receptor-associated protein-like 1 (Homo sapiens) (Q9H0R8 whole entry, looked up): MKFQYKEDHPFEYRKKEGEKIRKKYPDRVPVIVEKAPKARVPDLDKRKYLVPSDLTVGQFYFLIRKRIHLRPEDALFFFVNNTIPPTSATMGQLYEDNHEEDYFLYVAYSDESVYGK
Sequence of Gamma-aminobutyric acid receptor-associated protein-like 2 (Homo sapiens) (P60520 whole entry): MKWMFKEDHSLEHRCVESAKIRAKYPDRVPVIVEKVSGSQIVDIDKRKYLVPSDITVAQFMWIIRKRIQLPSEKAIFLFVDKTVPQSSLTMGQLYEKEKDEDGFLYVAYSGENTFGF
Sequence of Microtubule-associated protein 1 light chain 3 gamma (Homo sapiens) (Q9BXW4 whole entry): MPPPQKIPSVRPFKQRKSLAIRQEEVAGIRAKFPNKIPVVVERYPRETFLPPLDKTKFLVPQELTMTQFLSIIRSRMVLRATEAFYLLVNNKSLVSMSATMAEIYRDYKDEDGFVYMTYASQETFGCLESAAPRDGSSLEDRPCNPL
Sequence of Gamma-aminobutyric acid receptor-associated protein (Homo sapiens) (O95166 whole entry): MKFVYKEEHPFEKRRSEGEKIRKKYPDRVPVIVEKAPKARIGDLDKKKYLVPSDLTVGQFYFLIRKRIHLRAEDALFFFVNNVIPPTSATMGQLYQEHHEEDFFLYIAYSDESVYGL

Take `CO[C@@H]1[C@@H](OC(N)=O)[C@@H](O)[C@H](Oc2ccc3c(O)c(NC(=O)c4ccc(O)c(CC=C(C)C)c4)c(=O)oc3c2C)OC1(C)C`: the outcome in experiment [1] was Active. The outcome in [2], in experiment [3], in experiment [4] and in experiment [5] was inactive.
Take `CO[C@@H]1[C@@H](OC(N)=O)[C@@H](O)[C@H](Oc2ccc3c(O)c(NC(=O)c4ccc(O)c(CCC(C)C)c4)c(=O)oc3c2C)OC1(C)C`: the thermal shift (ΔTm) in [6] and in [10] was 5.6 °C in each case. Further, the Kd in experiment [7] came to 11.4 µM; in [11] it was 2.8 µM. Also, the IC50 in experiment [8] (read-out: IC50) was 16 µM; in experiment [9] (read-out: IC50) it was 72.3 µM. Further, the Ki in [8] (read-out: Ki) is 3.3 µM; in experiment [9] (read-out: Ki), 8.1 µM.

One may read the ΔTm as the shift of the melting midpoint relative to a reference. As usually defined, the Kd is the free concentration of one partner at which half of the binding sites on the other are occupied at equilibrium, for simple one-to-one binding. A lower Kd goes with a tighter complex. By IC50 is commonly meant the midpoint of a concentration-inhibition curve. For orientation: Ki means the equilibrium dissociation constant of an inhibitor or competing ligand from its target.
